This note sets out measurements from ChEMBL document CHEMBL3098047, “Design, synthesis and structure-activity relationships of substituted oxazole-benzamide antibacterial inhibitors of FtsZ” (Bioorg Med Chem Lett, 2014).

In general, half-life refers to the time needed for the level to fall by half in the phase considered. In general, clearance refers to the rate of elimination divided by the concentration. A high value points to a high capacity for elimination. The term Vd denotes the apparent volume that relates the amount in the body to the concentration in plasma or blood. Low values mean confinement near the circulation, high ones extensive tissue distribution. The AUC is concentration integrated over time. Higher therefore signals more exposure.

Series [1] deals with T1, Cell division protein FtsZ (Staphylococcus aureus) (UniProt P0A031).
T1 sequence (whole entry): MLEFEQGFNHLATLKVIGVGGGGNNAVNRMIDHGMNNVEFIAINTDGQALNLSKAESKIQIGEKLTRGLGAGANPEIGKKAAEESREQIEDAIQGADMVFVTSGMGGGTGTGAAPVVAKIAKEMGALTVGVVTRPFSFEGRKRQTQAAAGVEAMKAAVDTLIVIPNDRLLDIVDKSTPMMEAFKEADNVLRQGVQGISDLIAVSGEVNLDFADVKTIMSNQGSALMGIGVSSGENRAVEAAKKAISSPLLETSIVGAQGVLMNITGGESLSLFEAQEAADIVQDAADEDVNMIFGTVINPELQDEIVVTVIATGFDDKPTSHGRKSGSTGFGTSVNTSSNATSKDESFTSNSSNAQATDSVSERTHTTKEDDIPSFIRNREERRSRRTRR
The series is described as follows: Inhibition of Staphylococcus aureus ATCC 29213 FtsZ-mediated cell division phenotype. In short, it runs like this: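 S. aureus ATCC 29213 cell division inhibition assay run alongside MIC testing; value is the lowest concentration at which an inhibition of cell division phenotype was seen (µg/mL).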

Series [2] is described as follows: Half life in mouse microsomes at 10 uM by LC-MS/MS analysis. In kind it is ADME, Microsome. In short, it runs like this:
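Mouse microsomes at 1 mg/mL protein, compound 10 μM, 0.1% v/v DMSO final; started with 1 mM NADPH, stopped with DMSO at 0, 10, 30, 60 min. Acetonitrile extraction, centrifugation, LC-MS of supernatant; half-life in min.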

The nature of series [3]: Metabolic stability in mouse plasma assessed as compound remaining at 10 uM after 24 hrs by LC-MS/MS analysis. Type of series: ADME, cell-free. The settings on record: read-out: Stability. In short, it runs like this: (§1)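 Compound at 10 μM in PBS pH 7.4 or neat mouse plasma, 5% v/v DMSO final, incubated 24 h at 37 °C. Samples extracted with acetonitrile and centrifuged; supernatant analysed by LC-MS; reported as % remaining.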

Series [4] relates to Staphylococcus aureus. Nature of the series: Antibacterial activity against Staphylococcus aureus ATCC 29213 by broth microdilution method. In kind it is functional. A digest of the protocol: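 Broth microdilution MIC per CLSI guidelines against S. aureus ATCC 29213; MIC in µg/mL.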
A general note: Dilution methods test growth across graded concentrations, often in twofold steps.

Series [5] is described as follows: Kinetic solubility of the compound in PBS buffer at pH 7.4 after 24 hrs by turbidimetric method. Type of series: physicochemical. Particulars: read-out: Kinetic_solubility. A digest of the protocol:
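Turbidimetric: doubling dilutions in DMSO diluted twenty-fold into PBS pH 7.4, equilibrated 24 h at room temperature, absorbance read at 620 nm. Value is highest concentration with no measurable precipitate.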

Series [6] can be described thus: Clearance in Balb/c mouse at 3 mg/kg, iv by LC-MS/MS analysis. Type of series: ADME, organism-based. Also noted: dose 3 mg/kg, route intravenous. The settings on record: in vivo.
The nature of series [7]: Half life in CD-1 mouse hepatocytes at 10 uM by LC-MS/MS analysis. Type of series: ADME, cell-based, Hepatocyte. A digest of the protocol: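 Cryopreserved CD-1 mouse hepatocytes (5×10^4 cells), compound 10 μM in duplicate, 0.5% v/v DMSO final; stopped with DMSO at seven time points up to 120 min. Acetonitrile extraction, centrifugation, LC-MS of supernatant; half-life in min.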

The nature of series [8]: Half life in Balb/c mouse at 3 mg/kg, iv by LC-MS/MS analysis. In kind it is ADME, organism-based. On the set-up: dose 3 mg/kg, route intravenous. Particulars: in vivo.
The nature of series [9]: Volume of distribution in Balb/c mouse at 3 mg/kg, iv by LC-MS/MS analysis. Type of series: ADME, organism-based. Also noted: dose 3 mg/kg, route intravenous. The settings on record: in vivo.
A short description of series [10]: Chemical stability of the compound in PBS buffer assessed as compound remaining at 10 uM at pH 7.4 after 24 hrs by LC-MS/MS analysis. Type of series: physicochemical. Particulars: read-out: Stability. In short, it runs like this:
as §1

Series [11] deals with Staphylococcus aureus. The series is described as follows: Antibacterial activity against Staphylococcus aureus harboring FtsZ G196A mutant by broth microdilution method. Type of series: functional. A digest of the protocol: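 S. aureus ATCC 29213 derivative with G196A substitution in FtsZ; MIC by broth microdilution following CLSI guidelines; reported in µg/mL.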
A short description of series [12]: Initial plasma concentration in Balb/c mouse at 3 mg/kg, iv by LC-MS/MS analysis. In kind it is ADME, organism-based. On the set-up: dose 3 mg/kg, route intravenous.
Series [13] in a line: AUC in Balb/c mouse at 3 mg/kg, iv by LC-MS/MS analysis. In kind it is ADME, organism-based. Also noted: dose 3 mg/kg, route intravenous. The settings on record: plasma.

Converted amounts (≈) assume the structure as drawn. Bounds are passed on as bounds.

For the molecule `NC(=O)c1c(F)ccc(OC(CO)c2nc(-c3ccc(C(F)(F)F)cc3)c(Br)o2)c1F` (racemic), the MIC was 0.5 µg/mL (≈ 0.986 µM) in series [1], 0.25 µg/mL (≈ 0.493 µM) in the series on Staphylococcus aureus [4] and 8 µg/mL (≈ 15.8 µM) in the series with Staphylococcus aureus [11]. Besides, the half-life at 10 µM is greater than 2 h in [2] and 1.19 h in series [7]. Moreover, the results for the remaining at 24 h, 10 µM in [3] and in series [10] were 100% and 102%, respectively. In addition, the solubility kinetic at 24 h in series [5] stood at 100 µg/mL (≈ 197 µM). The molecule also registered a clearance in series [6] of 7 mL/min/kg. In addition, the half-life in [8] is 2.12 h. The molecule further registered a Vd in series [9] of 1.3 L/kg. The molecule also had a C0 in [12] of 4200 ng/mL. In addition, the AUC in series [13] was 6700 ng·h/mL.
With `CC(Oc1ccc(F)c(C(N)=O)c1F)c1nc(-c2ccc(OC(F)(F)F)cc2)c(Br)o1` (racemic), the MIC (in series [1]; in the series with Staphylococcus aureus [4]) was 0.12 µg/mL (≈ 0.237 µM) each time. Also, the half-life at 10 µM in series [2] is greater than 2 h; in series [7], 1.69 h. The values for the remaining at 24 h, 10 µM in series [3] and in series [10] were 104% and 96%, respectively. For the same molecule, in series [6], the clearance was 36 mL/min/kg. Besides, in [8], the half-life came out at 0.883 h. In addition, the Vd in [9] stood at 2.7 L/kg. Further, in [12], the C0 was found to be 2500 ng/mL. Also, the AUC in [13] is 1400 ng·h/mL.
For `CC(Oc1ccc(F)c(C(N)=O)c1F)c1nc(-c2ccc(OC(F)(F)F)cc2)c(Cl)o1` (racemic), the MIC was found to be 0.25 µg/mL (≈ 0.54 µM) in series [1] and 0.12 µg/mL (≈ 0.259 µM) with Staphylococcus aureus [4]. The clearance in series [6] was 31 mL/min/kg. The molecule also had a half-life in series [8] of 1.32 h. The molecule further showed a Vd in series [9] of 3.5 L/kg. Besides, the C0 in [12] is 2100 ng/mL. The same molecule had an AUC in [13] of 1600 ng·h/mL.
`CCCc1oc(COc2ccc(F)c(C(N)=O)c2F)nc1-c1ccc(Cl)cc1`: the MIC was found to be 0.015 µg/mL (≈ 0.0369 µM) in series [1] and 0.03 µg/mL (≈ 0.0737 µM) in the series with Staphylococcus aureus [4]. The half-life at 10 µM was found to be 1.14 h in series [2] and 0.298 h in series [7]. Also, the remaining at 24 h, 10 µM in series [3] stood at 101%; in series [10] it was 98%. This molecule had a clearance in series [6] of 137 mL/min/kg. In addition, in series [8], the half-life turned out to be 0.417 h. This molecule also registered a distribution volume (Vd) in series [9] of 5 L/kg. Also, in [12], the C0 was 1200 ng/mL. Also, the AUC in [13] was 400 ng·h/mL.
In the case of `CCc1oc(COc2ccc(F)c(C(N)=O)c2F)nc1-c1ccc(OC)cc1`, the MIC in series [1] was 0.12 µg/mL (≈ 0.309 µM); against Staphylococcus aureus [4] it was 0.12 µg/mL (≈ 0.309 µM); in the series with Staphylococcus aureus [11], greater than 64 µg/mL. Besides, the values for the half-life at 10 µM in [2] and in [7] were 1.19 h and 0.39 h, respectively. The remaining at 24 h, 10 µM amounted to 100% in series [3] and 97% in [10]. This molecule came in with a clearance in series [6] of 319 mL/min/kg. Besides, the half-life in series [8] amounted to 0.167 h. In addition, the Vd in series [9] was 4.3 L/kg. In [12], this molecule showed a C0 of 1100 ng/mL. This molecule yielded an exposure (AUC) in [13] of 200 ng·h/mL.
